The record followed here is ChEMBL document CHEMBL6127097, “Structure-Guided Discovery of cis-Hexahydro-pyrido-oxazinones as Reversible, Drug-like Monoacylglycerol Lipase Inhibitors” (J Med Chem, 2024).

The target of data set [1] is T1, Lysophosphatidylserine lipase ABHD12 (Mus musculus) (UniProt Q99LR1).
T1 sequence (whole entry): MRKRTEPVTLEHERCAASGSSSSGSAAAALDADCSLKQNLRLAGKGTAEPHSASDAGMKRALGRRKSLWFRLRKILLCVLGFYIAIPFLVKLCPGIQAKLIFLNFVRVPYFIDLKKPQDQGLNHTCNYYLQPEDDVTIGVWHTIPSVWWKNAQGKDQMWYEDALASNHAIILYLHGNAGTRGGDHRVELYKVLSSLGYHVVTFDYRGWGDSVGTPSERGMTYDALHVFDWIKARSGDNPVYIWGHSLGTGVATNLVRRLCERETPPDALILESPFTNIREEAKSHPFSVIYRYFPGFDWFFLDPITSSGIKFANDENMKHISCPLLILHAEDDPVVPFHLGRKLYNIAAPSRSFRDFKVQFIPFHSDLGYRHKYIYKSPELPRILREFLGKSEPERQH
Kind of data set: Inhibition of ABHD12 in mouse brain lysates at 10 uM by ABPP assay. Type of data set: subcellular. A digest of the protocol:
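Gel-based activity-based protein profiling of hydrolases, with the inhibitor at 10 µM.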

For data set [2], the system named is Mus musculus. The data set is described as follows: Upregulation of brain 2-AG level in ip dosed mouse measured after 4 hrs. Format: functional, organism-based. The following applies: dose 3-30 mg/kg. A digest of the protocol: (§1)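 Mice dosed i.p. in NaCl/DMSO/TW80 (80/10/10): 3, 10 or 30 mg/kg with sacrifice at 4 h, or 30 mg/kg over a 24 h time course. Brain extract 2-AG and AA were measured by LC/MS.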

The subject of data set [3] is Mus musculus. The data set is described as follows: Downregulation of brain AA level in ip dosed mouse measured after 4 hrs. Format: functional, organism-based. The following applies: dose 3-30 mg/kg. A digest of the protocol: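 Mice received 3, 10 or 30 mg/kg i.p. in NaCl/DMSO/Tween 80 (80/10/10) and were sacrificed after 4 h. Arachidonic acid in brain extracts was measured by LC/MS.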

The subject of data set [4] is Mus musculus. The data set is described as follows: Upregulation of brain 2-AG level in mouse at 30 mg/kg, ip measured after 2 hrs. Format: functional, organism-based. A digest of the protocol:
as §1

Data set [5] deals with T2, Monoglyceride lipase (Mus musculus) (UniProt O35678).
T2 sequence (whole entry): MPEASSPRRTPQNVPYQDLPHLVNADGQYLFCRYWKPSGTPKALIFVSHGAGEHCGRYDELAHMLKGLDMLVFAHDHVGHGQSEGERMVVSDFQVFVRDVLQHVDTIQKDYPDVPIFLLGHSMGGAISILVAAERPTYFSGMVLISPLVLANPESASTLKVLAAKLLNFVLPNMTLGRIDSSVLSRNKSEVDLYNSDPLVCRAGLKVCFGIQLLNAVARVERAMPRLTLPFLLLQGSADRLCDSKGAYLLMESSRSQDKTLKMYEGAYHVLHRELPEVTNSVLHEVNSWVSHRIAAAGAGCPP
Kind of data set: In vivo receptor occupancy at MAGL receptor in mouse at 30 mg/kg, ip measured after 24 hrs. Format: functional, organism-based. A digest of the protocol:
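Mice dosed 30 mg/kg i.p. in NaCl/DMSO/TW80 (80/10/10). Brain proteome was prepared at set time points over 24 h and MAGL occupancy read by activity-based protein profiling.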

Data set [6] relates to Mus musculus. The data set is described as follows: Antiinflammatory activity in LPS-induced CD-1 mouse neuroinflammation model assessed as decrease in peripheral tissue LCN2 mRNA expression at 30 mg/kg, ip measured after 6 hrs by qRT-PCR analysis. Format: functional, organism-based. A digest of the protocol:
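CD-1 mice were dosed with NaCl + vehicle, LPS (5 mg/kg) + vehicle, or LPS + inhibitor at 30 mg/kg i.p. (vehicle NaCl/DMSO/Tween 80, 80/10/10). They were sacrificed 6 h post-compound. LCN2 and IL1b mRNA in peripheral tissue were measured by droplet digital qRT-PCR.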

The nature of data set [7]: Effective permeability of compound at pH 7.4 at 20 uM incubated for 18 hrs by LCMS analysis. Format: ADME. To be noted: not told, read-out: Peff. In a few lines: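 PAMPA passive permeability. Donor holds 20 µM sample in 50 mM phosphate-buffered saline pH 7.4, at most 5% DMSO, in triplicate. The lipid/oil/lipid trilayer-impregnated hydrophobic filter sandwich is left unshaken 18 h at 21 °C. Reference, donor and acceptor solutions are analysed by LCMS to give P_eff.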

A short description of data set [8]: Chemical stability at pH 6.5 incubated for 2 hrs. Type of data set: physicochemical. The following applies: buffer, pH 6.5, 2 h. A digest of the protocol: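 Compound was held in aqueous buffer at the stated pH for 2 h at 37 °C.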
The next data set deals with T3, Monoglyceride lipase (Rattus norvegicus, UniProt Q8R431).
T3 sequence (Q8R431 whole entry): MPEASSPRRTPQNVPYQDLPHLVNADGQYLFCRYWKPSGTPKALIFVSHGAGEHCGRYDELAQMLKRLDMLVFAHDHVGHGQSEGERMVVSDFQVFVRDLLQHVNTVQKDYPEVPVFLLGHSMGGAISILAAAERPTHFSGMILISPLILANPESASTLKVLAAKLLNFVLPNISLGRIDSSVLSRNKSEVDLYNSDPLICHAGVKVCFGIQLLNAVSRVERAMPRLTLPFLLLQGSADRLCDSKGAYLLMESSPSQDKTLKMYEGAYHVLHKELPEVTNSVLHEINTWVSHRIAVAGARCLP
Kind of data set: Binding affinity to rat MAGL assessed as equilibrium dissociation constant by SPR analysis. In a few lines: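 Human or rat MAGL was immobilized by amine coupling without ethanolamine quenching. Runs were done at 18 °C in 10 mM HEPES, 150 mM NaCl, 0.05% P20, 50 µM EDTA, pH 7.4, with 1% DMSO. Single-cycle kinetics used five concentrations, top 1 µM in 2-fold steps, at 30 µL/min, giving kon, koff and Kd.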

Data set [9] in a line: Plasma protein binding in mouse assessed as fraction unbound by equilibrium dialysis based LC-MS/MS method. Type of data set: ADME, cell-free. In a few lines: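 Equilibrium dialysis across a 12–14 kDa cutoff membrane in a Teflon 96-well device. Pooled frozen plasma is adjusted to pH 7.4 and spiked at 1000 nM initial total, against Soerensen buffer pH 7.4. Incubation is 5 h at 37 °C, 5% CO2, with diazepam control in each well. %fu = 100 × buffer/matrix concentration after dialysis; recovery accepted at 80–120%.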

A further data set deals with human P-gp. The data set is described as follows: Apparent permeability across apical to basolateral side in pig LLC-PK1 cells expressing human P-gp. Format: ADME, cell-based, Sus scrofa. A digest of the protocol: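 LLC-PK1 porcine kidney cells transfected with human or mouse P-gp were grown as polarized monolayers on filter membranes. Compound was dosed to the apical side and receiver appearance followed over 3 h at 37 °C. A→B Papp was measured with the P-gp inhibitor zosuquidar present at 1 µM.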

Data set [10] can be described thus: Average drug concentration in mouse plasma at 3 mg/kg, ip measured after 4 hrs. Type of data set: ADME, organism-based. The following applies: in vivo. In a few lines: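 Mice received 3, 10 or 30 mg/kg i.p. The compound was dissolved in DMSO/Tween 80 (1:1) and diluted with 8 parts saline (NaCl/DMSO/TW80 80/10/10). Plasma was taken 4 h after injection and average concentrations reported.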

The nature of data set [11]: Average drug concentration in mouse plasma at 30 mg/kg, ip measured after 24 hrs. Type of data set: ADME, organism-based. To be noted: in vivo. A digest of the protocol: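 In a time course, mice were injected i.p. with 30 mg/kg in NaCl/DMSO/Tween 80 (80/10/10). Average plasma levels were determined at the stated time points over 24 h.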

The structures appear in SMILES notation. pKd: −log10 of the molar value. Activity calls are given as the source filed them.

In the case of `O=C1CO[C@H]2CCN(C(=O)N3CCC(Cc4ccc(C(F)(F)F)cc4)CC3)C[C@H]2N1` [listing 1 of 2 here], the inhibition result in data set [1] is “inactive”. Also, the Activity entry in the data set with Mus musculus [2] was “Dose-Dependent Effect”; in the data set on Mus musculus [3] it was “Dose-Dependent Effect”; in data set [5] it was 5%. In the data set with Mus musculus [4], the outcome was Active. For the same molecule, in the data set with Mus musculus [6], the result was inactive.

Take `O=C1CO[C@H]2CCN(C(=O)N3CCC(Cc4ccc(C(F)(F)F)cc4)CC3)C[C@H]2N1` [listing 2 of 2 here]: in data set [7], the Papp at 18 h, 20 µM was 12.8 ×10⁻⁶ cm/s. Further, the Stability entry in [8] was “Stable”. For the same molecule, the negative-log Kd (pKd) on Monoglyceride lipase was 7.19. Further, the fraction unbound in data set [9] came to 0.047. Moreover, the apparent permeability from apical to basolateral (Papp A→B) with human P-gp was determined as 17.6 ×10⁻⁶ cm/s. For the same molecule, the results for the Cave in data set [10] and in [11] were 1901 nM and 100 nM, respectively.
